The source made the active and inactive calls. No cut-off for these calls is given here.
Columns and labels:
[1] = target: Sigma non-opioid intracellular receptor 1 (Cavia porcellus, UniProt Q60492); experiment: Displacement of [3H]-(+)-pentazocine from sigma 1 receptor in Dunkin Hartley guinea pig membrane after 180 mins by liquid scintillation counting analysis; format: cell membranes
[2] = Displacement of [3H]-DTG from sigma 2 receptor in Dunkin Hartley guinea pig membrane after 120 mins by liquid scintillation counting analysis […]; format: cell membranes, Cavia porcellus
Cavia porcellus = species: Cavia porcellus; experiment: Selectivity ratio of Ki for sigma 2 receptor in Dunkin Hartley guinea pig membrane to Ki for sigma 1 receptor in Dunkin Hartley guinea pig membrane; format: cell membranes
Mus musculus [3] = experiment: Antinociceptive activity against formalin-induced pain in Kunming mouse assessed as reduction in mean licking and biting time at 80 mg/kg, ip administered 15 mins before fomalin injection measured during second phase of 15 to 45 mins after formalin challenge; format: functional; settings: route intraperitoneal
Mus musculus [4] = experiment: Antinociceptive activity against formalin-induced pain in Kunming mouse assessed as reduction in mean licking and biting time at 80 mg/kg, ip administered 15 mins before fomalin injection measured during first phase of 0 to 5 mins after formalin challenge; format: functional; settings: route intraperitoneal
Mus musculus [5] = experiment: Antinociceptive activity in ip dosed Kunming mouse assessed as reduction in formalin-induced pain behaviour administered 15 mins before fomalin injection measured during first phase of 0 to 5 mins after formalin challenge; format: functional
Summary of the method: (§1)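 Kunming mice (20 ± 2.0 g), 10–12 per group, dosed i.p. in 30% PEG 400 (10 mL/kg) 15 min before intraplantar formalin. Paw licking/biting time was scored in phase I (0–5 min) and phase II (15–45 min). Antinociception (%) = (vehicle licking time − drug licking time)/vehicle licking time × 100. Two-way ANOVA with Newman-Keuls test.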

[6] = target: Sigma non-opioid intracellular receptor 1 (Cavia porcellus) (UniProt Q60492); experiment: Ratio of Ki for sigma 1 receptor in Dunkin Hartley guinea pig membrane in absence of phenytoin to Ki for sigma 1 receptor in Dunkin Hartley guinea pig membrane in presence of phenytoin; format: cell membranes
Sequence of Sigma non-opioid intracellular receptor 1 (Cavia porcellus) (Q60492 whole entry): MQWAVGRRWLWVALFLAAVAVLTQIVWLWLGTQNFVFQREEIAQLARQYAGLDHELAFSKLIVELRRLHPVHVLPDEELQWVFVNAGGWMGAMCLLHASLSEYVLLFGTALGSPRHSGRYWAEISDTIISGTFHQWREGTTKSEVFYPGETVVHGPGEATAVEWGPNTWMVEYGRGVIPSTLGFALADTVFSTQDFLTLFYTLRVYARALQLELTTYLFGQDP

Mus musculus [7] = experiment: Antinociceptive activity in Kunming mouse assessed as reduction in formalin-induced pain behaviour at 40 mg/kg, ip administered 15 mins before fomalin injection measured during first phase of 0 to 5 mins after formalin challenge; format: functional; summary of the method: as §1
Mus musculus [8] = experiment: Antinociceptive activity in Kunming mouse assessed as reduction in formalin-induced pain behaviour at 80 mg/kg, ip administered 15 mins before fomalin injection measured during second phase of 15 to 45 mins after formalin challenge; format: functional; summary of the method: as §1
Mus musculus [9] = experiment: Antinociceptive activity in Kunming mouse assessed as reduction in formalin-induced pain behaviour at 40 mg/kg, ip administered 15 mins before fomalin injection measured during second phase of 15 to 45 mins after formalin challenge; format: functional; summary of the method: as §1
Mus musculus [10] = experiment: Antinociceptive activity in Kunming mouse assessed as reduction in formalin-induced pain behaviour at 160 mg/kg, ip administered 15 mins before fomalin injection measured during first phase of 0 to 5 mins after formalin challenge; format: functional; summary of the method: as §1
Mus musculus [11] = experiment: Antinociceptive activity in Kunming mouse assessed as reduction in formalin-induced pain behaviour at 160 mg/kg, ip administered 15 mins before fomalin injection measured during second phase of 15 to 45 mins after formalin challenge; format: functional; summary of the method: as §1
Mus musculus [12] = experiment: Antinociceptive activity in ip dosed Kunming mouse assessed as reduction in formalin-induced pain behaviour administered 15 mins before fomalin injection measured during second phase of 15 to 45 mins after formalin challenge; format: functional; summary of the method: as §1
Mus musculus [13] = experiment: Antinociceptive activity in Kunming mouse assessed as reduction in formalin-induced pain behaviour at 80 mg/kg, ip administered 15 mins before fomalin injection measured during first phase of 0 to 5 mins after formalin challenge; format: functional; summary of the method: as §1
[14] = target: Sigma non-opioid intracellular receptor 1 (Homo sapiens, UniProt Q99720); experiment: Binding affinity to sigma 1 receptor (unknown origin)
Sequence of Sigma non-opioid intracellular receptor 1 (Homo sapiens, UniProt Q99720) (Q99720 whole entry): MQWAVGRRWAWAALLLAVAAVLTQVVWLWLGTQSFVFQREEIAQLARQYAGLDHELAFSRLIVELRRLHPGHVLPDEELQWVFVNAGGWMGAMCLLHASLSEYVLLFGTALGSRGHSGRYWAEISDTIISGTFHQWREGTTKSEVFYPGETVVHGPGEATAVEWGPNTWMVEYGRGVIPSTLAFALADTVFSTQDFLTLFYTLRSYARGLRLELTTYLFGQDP

Sequence of Sigma non-opioid intracellular receptor 1 (Cavia porcellus, UniProt Q60492) (Q60492 whole entry): as the sequence (Q60492 whole entry) above

Ki [1] [nM]	Ki [2] [nM]	Ratio Ki (Cavia porcellus)	Compound	also measured
21.6	100	4.6	O=C1CCc2ccc(OCCCN3CCOCC3)cc2N1CCc1ccccc1	–
98.2	1800	18.3	O=C1CCN(CCCOc2ccc3c(c2)N(Cc2ccccc2)C(=O)CC3)CC1	–
682	2000	–	O=C1CCc2ccc(OCCCCCCN3CCOCC3)cc2N1Cc1ccccc1	–
1.1	319	290	CC1CCN(CCCOc2ccc3c(c2)N(Cc2ccccc2)C(=O)CC3)CC1	–
70.7	430	6.1	O=C1CCc2cc(OCCCCCN3CCOCC3)ccc2N1Cc1ccccc1	–
14.8	471	31.8	O=C1CCc2ccc(OCCCN3CCOCC3)cc2N1Cc1ccccc1	–
44.8	1200	26.8	O=C1CCc2ccc(OCCCCN3CCOCC3)cc2N1CCc1ccccc1	–
> 2000	> 2000	–	O=C1CCc2ccc(OCCN3CCOCC3)cc2N1Cc1ccccc1	–
83.2	205	2.4	CN(C)CCCOc1ccc2c(c1)N(Cc1ccccc1)C(=O)CC2	–
4.3	161	37.4	CN1CCN(CCCOc2ccc3c(c2)N(Cc2ccccc2)C(=O)CC3)CC1	–
> 2000	> 2000	–	O=C1CCc2cc(OCCN3CCOCC3)ccc2N1Cc1ccccc1	–
792	1120	1.4	O=C1CCc2cc(OCCCN3CCOCC3)ccc2N1Cc1ccccc1	–
60.2	530	8.8	O=C1CCc2ccc(OCCCCN3CCOCC3)cc2N1Cc1ccccc1	–
341	> 2000	–	O=C1CCc2ccc(OCCCN3CCN(c4ccccc4)CC3)cc2N1Cc1ccccc1	–
88.4	1810	20.4	O=C1CCc2ccc(OCCCCCN3CCOCC3)cc2N1Cc1ccccc1	–
1.84	662	360	O=C1CCc2ccc(OCCCN3CCCCC3)cc2N1Cc1ccccc1	–
22.2	260	11.7	O=C1CCc2cc(OCCCCN3CCOCC3)ccc2N1Cc1ccccc1	–
23.8	550	23.1	O=C1CCc2ccc(OCCCN3CCCC3)cc2N1Cc1ccccc1	–
1.69	825	488	Cc1ccc(CN2C(=O)CCc3ccc(OCCCN4CCCCC4)cc32)cc1	–
852	> 2000	–	O=C1CCc2cc(OCCCCCCN3CCOCC3)ccc2N1Cc1ccccc1	–

More lines, now with the values behind:

Compound	Ki [1] [nM]	Ki [2] [nM]	Ratio Ki (Cavia porcellus)	also measured
CC1CCN(CCCOc2ccc3c(c2)N(C)C(=O)CC3)CC1	40.2	311	7.7	–
CN1C(=O)CCc2ccc(OCCCN3CCCCC3)cc21	34.3	357	10.4	–
Cc1ccc(CN2C(=O)CCc3ccc(OCCCN4CCC(C)CC4)cc32)cc1	1.49	755	507	–
Cc1cc(OCCN2CCOCC2)nn1-c1ccc2ccccc2c1	10.5	> 2000	> 190	Time (Mus musculus [3]): 27.34 s; Time (Mus musculus [4]): 8.63 s
O=C1CCc2ccc(OCCCN3CCCCC3)cc2N1Cc1ccc(F)cc1	1.22	1300	1070	ED50 (Mus musculus [5]): 49.4 mg/kg; inhibition (Mus musculus [5]): Dose-dependent effect; Ratio Ki [6]: 0.86; inhibition in vivo at 40 mg/kg (Mus musculus [7]; route intraperitoneal): 33.4%; Time (Mus musculus [3]): 36.13 s; inhibition in vivo at 80 mg/kg (Mus musculus [8]; route intraperitoneal): 87.7%; inhibition in vivo at 40 mg/kg (Mus musculus [9]; route intraperitoneal): 30.5%; inhibition in vivo at 160 mg/kg (Mus musculus [10]; route intraperitoneal): 97.6%; Time (Mus musculus [4]): 12.08 s; inhibition in vivo at 160 mg/kg (Mus musculus [11]; route intraperitoneal): 98.2%; ED50 (Mus musculus [12]): 50.5 mg/kg; inhibition (Mus musculus [12]): Dose-dependent effect; inhibition in vivo at 80 mg/kg (Mus musculus [13]; route intraperitoneal): 84.8%
COc1cccc2c1CCC(=O)N2CCCN1CCN(c2cccc(Cl)c2)CC1	–	–	–	IC50 [14]: 47 nM
CC1CCN(CCCOc2ccc3c(c2)N(Cc2ccc(F)cc2)C(=O)CC3)CC1	0.77	960	1250	Ratio Ki [6]: 0.91; inhibition (Mus musculus [7]): Active; Time (Mus musculus [3]): 89.75 s; inhibition (Mus musculus [8]): Active; inhibition (Mus musculus [9]): Active; inhibition (Mus musculus [10]): Active; Time (Mus musculus [4]): 34.82 s; inhibition (Mus musculus [11]): Active; inhibition (Mus musculus [13]): Active
Cc1ccccc1NC(=N)Nc1ccccc1C [DITOLYLGUANIDINE]	–	49.2	–	–
O=C1CCc2cc(OCCCCN3CCOCC3)ccc2N1CCc1ccccc1	195	> 2000	–	–
O=C1CCc2ccc(OCCCN3CCCCC3)cc2N1	89.1	288	3.2	–
O=C1CCc2cc(OCCCN3CCOCC3)ccc2N1CCc1ccccc1	40.2	98.1	2.4	–
O=C(CCCN1CCC(O)(c2ccc(Cl)cc2)CC1)c1ccc(F)cc1 [HALOPERIDOL]	–	36.4	–	–
CCN(CC)CCCOc1ccc2c(c1)N(Cc1ccccc1)C(=O)CC2	39.4	97.2	2.5	–
CC1CCN(CCCOc2ccc3c(c2)NC(=O)CC3)CC1	66.7	409	6.1	–

— ChEMBL document CHEMBL3232762, “Synthesis and biological evaluation of a novel sigma-1 receptor antagonist based on 3,4-dihydro-2(1H)-quinolinone scaffold as a potential analgesic” (Eur J Med Chem, 2014)
